# In the library only some 1.3% were active in any assay of this set; here they are far more common.
# PAX8 inh HTS: lowers PAX8-driven luciferase in RMG-I cells. 360,000 tested, 1.2% active. inhibition, % at 12.6 µM. RMG-I TPO-luciferase reporter, SteadyGlo, 24 h;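 active = mean replicate inhibition at least 60% with every replicate also reaching 60%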;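 also: luciferase light reporting Pax8 driven TPO promoter activity; plate controls were median of neutral control wells for no effect and mitoxantrone controls for full effect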
# FN deposit inh: fibronectin deposition inhibition. 350,000 tested, 0.086% active. inhibition, % at 12.6 µM. AH1F fibroblasts, Alexa488-fibronectin deposition fluorescence, overnight. AID 743247;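 active = mean inhibition across replicates of 30% or more, regardless of how many single replicates reach that level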;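 also: positive control wells lacked labelled fibronectin entirely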
#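 Schedule: 1 h cell adhesion before compound, then overnight fibronectin incubation; test system: AH1F fibroblast monolayer depositing Alexa488-labelled fibronectin into matrix; quantity: 10000 AH1F cells per well; probe or stimulus: fluorescent fibronectin at 24 nM final; signal: fluorescence, ex 485 nm, em 525 nm; evaluation: percent inhibition as loss of matrix-bound fibronectin fluorescence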
# RAD52 anneal inh: blocks human RAD52 DNA annealing; P43351; recombinant RAD52 DNA annealing, FRET fluorescence; inhibition, % at 18.7 µM; 360,000 tested, 0.46% active; AID 651710;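 active = every replicate showing at least 50% inhibition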
# Target sequence (P43351 whole entry, looked up): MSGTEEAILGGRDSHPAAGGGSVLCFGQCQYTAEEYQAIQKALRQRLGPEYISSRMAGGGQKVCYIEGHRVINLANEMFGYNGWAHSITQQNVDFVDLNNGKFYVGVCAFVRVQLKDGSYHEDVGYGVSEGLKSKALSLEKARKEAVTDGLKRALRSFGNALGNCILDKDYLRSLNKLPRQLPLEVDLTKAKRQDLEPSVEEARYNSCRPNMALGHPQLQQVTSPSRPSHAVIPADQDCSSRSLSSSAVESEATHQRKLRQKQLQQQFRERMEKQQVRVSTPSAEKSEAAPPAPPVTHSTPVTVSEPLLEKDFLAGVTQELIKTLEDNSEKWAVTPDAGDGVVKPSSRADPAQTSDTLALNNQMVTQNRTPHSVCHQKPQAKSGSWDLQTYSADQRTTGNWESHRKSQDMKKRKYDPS
# RAD54 branch: blocks human RAD54 Holliday junction branch migration; Q92698; FAM/BHQ fluorescence; inhibition, % at 10.4 µM; 360,000 tested, 0.14% active; AID 602329;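 active = mean normalized replicate activity at least 40 and at least half of replicates scoring 40 or more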;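 also: 0% = median of neutral control wells and 100% = median of positive control wells; inhibitors cause a drop in the FAM fluorescence signal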
# RAD52 DNA ctr: counter-screen for RAD52 inhibitors: DNA binding compounds; 1,000 tested, 8% active; shares compounds with RAD52 anneal inh; Salmon sperm DNA/acridine orange FP displacement; AC50, µM;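 active = fitted half-maximal concentration for signal loss at or below twice the highest dose tested, in every separate run, actives reach about 64 µM in these data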
# Active calls of the source: *; i = inactive; · = no result given.
SMILES,PAX8 inh HTS,FN deposit inh,RAD52 anneal inh,RAD54 branch,RAD52 DNA ctr
Cc1ccc(S(=O)(=O)NC[C@@H]2CC[C@H]3[C@H](CN3Cc3ccccc3C(=O)O)O2)cc1,-1.4,·,7.9,·,·
C[C@H]1CN([C@@H](C)CO)S(=O)(=O)c2ccc(C#Cc3ccccc3)cc2O[C@@H]1CN(C)C(=O)CN(C)C,·,9.1,34.6,-4.3,·
COc1ccc(/C=C(/C#N)C(=O)NC2CCCCC2)cc1Br,·,-15.3,·,-3.5,·
CCN1CCN(c2ccc(N=Cc3ccc(O)cc3O)cc2)CC1,15.1,-0.7,91.1*,·,i
Cc1ccc(-c2csc(N(CCCN(C)C)C(=O)c3ccco3)n2)cc1,-13.2,6.1,63.7*,·,i
Fc1ccccc1CNc1nc(NCC2CC2)nc2ccsc12,29.9,-4.3,51.2*,-8.7,i
O=C(NN1C(=O)NC2(CCCCC2)C1=O)c1ccc(Cl)c(Cl)c1,-1.6,7.0,-7.7,-8.6,·
COCC(=O)N1CCCCN2[C@H](CO)[C@H](c3ccc(-c4ccc(C)cc4)cc3)[C@H]2C1,11.0,·,-4.5,1.6,·
COc1ccc(-c2csc(N)n2)cc1F,-111.0,-0.7,-27.7,·,·
CC(CC(=O)c1ccc(F)cc1)N1CCN(c2ccccc2)CC1 (centres undefined),-0.5,6.9,79.7*,·,i
OCCN1CCN(CC(O)COc2ccc(C34CC5CC(CC(C5)C3)C4)cc2)CC1 (centres undefined),18.9,-0.6,56.8*,·,i
CC(C)(C)C1CCC(=O)N(CCC#N)CC1 (centres undefined),-13.8,-9.4,2.7,-7.1,·
CN(C)C(=O)[C@@H]1[C@@H](CO)[C@@H]2Cn3c(ccc(C4=CCCCC4)c3=O)[C@H]1N2CC1CC1,0.8,·,4.6,-3.4,·
CC(C)=CCOc1ccc2c(C)c(CCC(=O)N3C[C@H]4C[C@@H](C3)c3cccc(=O)n3C4)c(=O)oc2c1C,·,·,-5.8,-17.1,·
C#CCN(C[C@@H]1[C@@H](OC(=O)NCc2ccc(OC)c(OC)c2)[C@@H](OC(=O)NCc2ccc(OC)c(OC)c2)Cn2c(=O)n(CCCCCC)c(=O)n21)S(=O)(=O)c1ccc(C)cc1,-10.4,-1.4,-14.1,-2.2,·
CC[n+]1ccc(/C=C/c2ccc(N(C)C)cc2)c2ccccc21,94.6*,-20.8,60.1*,·,12.6µM*
CCOC(=O)c1c(NC(=O)C(NCCN(C)C)c2ccccc2)sc2c1CCCC2 (centres undefined),38.2,2.0,63.5*,16.3,i
O=C(c1ccccc1F)N1C[C@H]2O[C@H](CNS(=O)(=O)c3ccccc3)CC[C@H]21,·,·,-6.4,·,·
CCOc1cc(/C=C/c2cccc[n+]2C)ccc1O,-23.0,-1.9,72.2*,10.6,i
OCCN1CCN(CC/C=C2/c3ccccc3CSc3ccccc32)CC1,11.1,-10.6,17.7,-5.6,·
C[C@@H]1CN([C@H](C)CO)C(=O)c2cc(NS(=O)(=O)c3ccc(F)cc3)ccc2O[C@@H](C)CCCCO[C@H]1CN(C)C(=O)Nc1ccc(F)cc1,21.1,-7.3,·,1.6,·
COC(=O)c1ccc(Cl)c(NC(=O)CSc2nnc(-c3ccncc3)o2)c1,-3.8,0.8,-5.7,9.0,·
COc1ccc(S(=O)(=O)Nc2ccc3c(c2)C(=O)N([C@@H](C)CO)C[C@@H](C)[C@H](CN(C)S(=O)(=O)c2ccc(Cl)cc2)OCCCC[C@H](C)O3)cc1,28.8,-5.8,-6.0,1.7,·
COc1ccc(-c2ccc3c(c2)[C@@H]2[C@@H](CCN2S(=O)(=O)c2ccc(OC)cc2)[C@H](CO)N3C)cc1,20.8,3.7,18.9,3.2,·
OC(CON=C1c2ccccc2-c2ccccc21)CN1CCNCC1 (centres undefined),-10.5,8.3,69.6*,72.0*,i
SMILES,PAX8 inh HTS,FN deposit inh,RAD52 anneal inh,RAD54 branch,RAD52 DNA ctr
CC=Cc1ccc2n(c1=O)C[C@@H]1[C@@H](CO)[C@H](C(=O)NCc3ccc4c(c3)OCO4)[C@H]2N1C(=O)COC (mixture of isomers),·,8.3,1.1,-7.9,·
CN1CCN(CCCN2c3ccccc3Sc3ccc(Cl)cc32)CC1,5.5,-5.7,79.4*,13.2,i
CCOC(=O)c1cc(NC(=O)N(C(C)C)C2CCCCC2)c(C)nc1C,-2.8,0.2,95.5*,-9.8,i
CN1CCN(c2cc3c(c4c2[nH]c2ccccc24)C(=O)CC(C)(C)C3)CC1,17.9,6.8,67.5*,22.2,i
CN(C)CCCN(C(=O)c1ccc(C(=O)c2ccccc2)cc1)c1nc2cc3c(cc2s1)OCO3,2.7,6.6,62.2*,36.9,i
O=c1ccn([C@@H]2O[C@H](CNCc3cccc4c3sc3ccccc34)[C@@H](O)[C@H]2O)c(=O)[nH]1,-9.9,-7.9,62.1*,8.1,i
CC1=Nc2cc(C(=O)NCCCN3CCN(C)CC3)ccc2Sc2ccc(C)cc21,11.7,1.1,77.3*,9.1,i
CC(=O)C1CCC2C3CC=C4CC(SC(=N)N)CCC4(C)C3CCC12C (centres undefined),·,-1.6,51.0*,·,i
CN(C)CCN(C(=O)c1ccc2ccccc2c1)c1nc2cc3c(cc2s1)OCO3,-45.7,-0.4,66.5*,32.5,i
CCN(CC)CCN(C(=O)c1ccc(N2C(=O)CCC2=O)cc1)c1nc2cc3c(cc2s1)OCCO3,-9.8,5.2,80.0*,·,i
O=c1c2ccccc2ncn1Cc1cccc2ccccc12,12.7,7.2,1.5,·,·
CSc1ccc2c(c1)C(N1CCN(C)CC1)Cc1ccccc1S2 (centres undefined),-0.5,-1.5,52.0*,18.9,i
COc1ccc(/C=N/Nc2nc(-c3cccc(S(=O)(=O)N4CCCC4)c3)cs2)c(OC)c1,36.6,2.0,96.0*,·,i
Cc1nc(S/C(=C\c2ccc(-c3ccc(C(=O)O)c(Cl)c3)o2)C(=O)O)n[nH]1,-3.4,-29.5,-120.6,-32.3,·
C[n+]1c(-c2ccc(C=NNC(=O)c3ccc(C(=O)NN=Cc4ccc(-c5cn6ccccc6[n+]5C)cc4)cc3)cc2)cn2ccccc21,3.5,-16.1,94.1*,·,26µM*
N#C[C@@H]1[C@@H](c2ccc(C3=CCCC3)cc2)[C@@H](CO)N1S(=O)(=O)c1ccccc1,-0.4,-6.5,-16.1,-2.7,·
COc1ccc(Cl)c2sc(N(CCN(C)C)C(=O)c3ccc4c(c3)OCCO4)nc12,-2.1,12.0,91.0*,·,i
CN(C)CCN(C(=O)c1ccc2c(c1)CCCC2)c1nc2cc3c(cc2s1)OCCO3,-56.2,4.1,72.5*,3.9,i
C[C@H](CO)N1C[C@H](C)[C@@H](CN(C)Cc2ccncc2)OCCCC[C@H](C)Oc2ccc(NC(=O)Nc3ccc(C(F)(F)F)cc3)cc2C1=O,14.9,·,23.8,5.5,·
CN(C)CCCN(C(=O)c1ccco1)c1nc2cc3c(cc2s1)OCO3,0.0,-1.5,54.4*,41.2,i
Cc1cc2cc(CNC(=O)c3cccc([N+](=O)[O-])c3)ccc2n1C,9.8,1.8,53.8*,5.6,i
CSc1ccc(C(O)c2ncc(-c3cccc(OCc4ccccc4)c3)[nH]2)cc1 (centres undefined),3.5,7.5,-76.3,-7.5,·
CCN1CCN(c2nc(Nc3ccc(NC(C)=O)cc3)nc(Nc3ccc(NC(C)=O)cc3)n2)CC1,5.3,-0.4,73.2*,·,i
CCN(CC)CCNc1nc(-c2cccs2)c(CC(=O)O)s1,12.2,-1.3,88.2*,-2.3,i
Cc1cccc(/C=C/C(=O)c2ccc(NC3=NCCCS3)cc2)c1,-31.0,8.4,54.4*,·,i
CC(=O)c1cccc(Nc2cc(C)nc3c(C)cccc23)c1,-8.6,1.1,50.3*,·,i
